Results: ChEMBL document CHEMBL1811814, “Synthesis and evaluation of indole, pyrazole, chromone and pyrimidine based conjugates for tumor growth inhibitory activities--development of highly efficacious cytotoxic agents” (Eur J Med Chem, 2010)

What was measured:
Type in all cases: functional
OVCAR-3 [1] = assay: Growth inhibition of human OVCAR3 cells
PC-3 = assay: Growth inhibition of human PC3 cells
HT-29 = assay: Growth inhibition of human HT-29 cells assessed tumor cell growth at 10^-5 M; parameters: scale not given: the % may be the effect or the level left
Outline: (§1)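 NCI 60-human-tumor-cell-line panel screen. Each compound was tested at a single concentration of 10^-5 M, and percent growth of tumor cells was recorded for each cell line. Growth inhibition was expressed from these percent-growth values.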

UACC-62 = assay: Growth inhibition of human UACC62 cells assessed tumor cell growth at 10^-5 M; parameters: scale not given: the % may be the effect or the level left
Outline: (§2)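 Single-dose screen at 10^-5 M across the 60 human tumor cell line panel, run to NCI standards. The value is the percent growth of each cell line in the presence of compound. Compounds active at this dose moved on to five-concentration testing (10^-4 to 10^-8 M).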

NCI-H460 [2] = assay: Growth inhibition of human NCI-H460 cells assessed tumor cell growth at 10^-5 M; parameters: scale not given: the % may be the effect or the level left; outline: as §1
M14 [3] = assay: Growth inhibition of human M14 cells assessed tumor cell growth at 10^-5 M; parameters: scale not given: the % may be the effect or the level left; outline: as §1
LOX IMVI = assay: Growth inhibition of human LOXIMVI cells
EKVX [4] = assay: Growth inhibition of human EKVX cells assessed tumor cell growth at 10^-5 M; parameters: scale not given: the % may be the effect or the level left; outline: as §1
SR = assay: Growth inhibition of human SR cells assessed tumor cell growth at 10^-5 M; parameters: scale not given: the % may be the effect or the level left; outline: as §2
[5] = Growth inhibition of human Hs 578T cells assessed tumor cell growth at 10^-5 M; parameters: scale not given: the % may be the effect or the level left; outline: as §1
SNB-75 = assay: Growth inhibition of human SNB75 cells assessed tumor cell growth at 10^-5 M; parameters: scale not given: the % may be the effect or the level left; outline: as §2
OVCAR-5 = assay: Growth inhibition of human OVCAR5 cells
K562 = assay: Growth inhibition of human K562 cells assessed tumor cell growth at 10^-5 M; parameters: scale not given: the % may be the effect or the level left; outline: as §1
EKVX [6] = assay: Growth inhibition of human EKVX cells
M14 [7] = assay: Growth inhibition of human M14 cells
Malme-3M = assay: Growth inhibition of human MALME-3M cells
CCRF-CEM = assay: Growth inhibition of human CCRF-CEM cells assessed tumor cell growth at 10^-5 M; parameters: scale not given: the % may be the effect or the level left; outline: as §1
SK-OV-3 [8] = assay: Growth inhibition of human SKOV3 cells
UO-31 = assay: Growth inhibition of human UO31 cells assessed tumor cell growth at 10^-5 M; parameters: scale not given: the % may be the effect or the level left; outline: as §2
SN12C [9] = assay: Growth inhibition of human SN12C cells assessed tumor cell growth at 10^-5 M; parameters: scale not given: the % may be the effect or the level left; outline: as §1
NCI-H460 [10] = assay: Growth inhibition of human NCI-H460 cells
SN12C [11] = assay: Growth inhibition of human SN12C cells
MDA-MB-435 = assay: Growth inhibition of human MDA-MB-435 cells
NCI-H226 = assay: Growth inhibition of human NCI-H226 cells assessed tumor cell growth at 10^-5 M; parameters: scale not given: the % may be the effect or the level left; outline: as §1
SNB-19 [12] = assay: Growth inhibition of human SNB19 cells
OVCAR-4 [13] = assay: Growth inhibition of human OVCAR4 cells assessed tumor cell growth at 10^-5 M; parameters: scale not given: the % may be the effect or the level left; outline: as §1
T47D = assay: Growth inhibition of human T47D cells assessed tumor cell growth at 10^-5 M; parameters: scale not given: the % may be the effect or the level left; outline: as §2
SF-295 = assay: Growth inhibition of human SF295 cells
DU-145 = assay: Growth inhibition of human DU145 cells assessed tumor cell growth at 10^-5 M; parameters: scale not given: the % may be the effect or the level left; outline: as §1
SF-539 = assay: Growth inhibition of human SF539 cells
MCF7 = assay: Growth inhibition of human MCF7 cells assessed tumor cell growth at 10^-5 M; parameters: scale not given: the % may be the effect or the level left; outline: as §1
SW-620 = assay: Growth inhibition of human SW620 cells
[14] = Growth inhibition of human […] cells assessed tumor cell growth at 10^-5 M; parameters: scale not given: the % may be the effect or the level left; outline: as §1
OVCAR-4 [15] = assay: Growth inhibition of human OVCAR4 cells
HCT-15 [16] = assay: Growth inhibition of human HCT15 cells
OVCAR-3 [17] = assay: Growth inhibition of human OVCAR3 cells assessed tumor cell growth at 10^-5 M; parameters: scale not given: the % may be the effect or the level left; outline: as §1
MOLT-4 = assay: Growth inhibition of human MOLT4 cells
IGROV-1 = assay: Growth inhibition of human IGROV1 cells
Outline: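 Follow-up panel testing at five concentrations (10^-4, 10^-5, 10^-6, 10^-7 and 10^-8 M) across the 60 human tumor cell lines. GI50 was obtained for each line from the concentration-response data, with the panel average GI50 also reported.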

HCT-15 [18] = assay: Growth inhibition of human HCT15 cells assessed tumor cell growth at 10^-5 M; parameters: scale not given: the % may be the effect or the level left; outline: as §1
TK-10 = assay: Growth inhibition of human TK10 cells
A549 = assay: Growth inhibition of human A549 cells
KM12 = assay: Growth inhibition of human KM12 cells assessed tumor cell growth at 10^-5 M; parameters: scale not given: the % may be the effect or the level left; outline: as §1
COLO 205 = assay: Growth inhibition of human COLO205 cells assessed tumor cell growth at 10^-5 M; parameters: scale not given: the % may be the effect or the level left; outline: as §1
A498 = assay: Growth inhibition of human A498 cells
SF-268 = assay: Growth inhibition of human SF268 cells
SK-MEL-28 = assay: Growth inhibition of human SK-MEL-28 cells assessed tumor cell growth at 10^-5 M; parameters: scale not given: the % may be the effect or the level left; outline: as §1
SNB-19 [19] = assay: Growth inhibition of human SNB19 cells assessed tumor cell growth at 10^-5 M; parameters: scale not given: the % may be the effect or the level left; outline: as §2
NCI/ADR-RES = assay: Growth inhibition of human NCI/ADR-RES cells assessed tumor cell growth at 10^-5 M; parameters: scale not given: the % may be the effect or the level left; outline: as §1
ACHN = assay: Growth inhibition of human ACHN cells assessed tumor cell growth at 10^-5 M; parameters: scale not given: the % may be the effect or the level left; outline: as §1
SK-OV-3 [20] = assay: Growth inhibition of human SKOV3 cells assessed tumor cell growth at 10^-5 M; parameters: scale not given: the % may be the effect or the level left; outline: as §1
HOP-92 = assay: Growth inhibition of human HOP92 cells assessed tumor cell growth at 10^-5 M; parameters: scale not given: the % may be the effect or the level left; outline: as §1
MDA-MB-468 = assay: Growth inhibition of human MDA-MB-468 cells
[21] = read-out: LC50 (the source's name)

Compound: CC1=NN(c2cccc(Cl)c2)C(=O)/C1=C\c1c(O)ccc2ccccc12
- GI50 (OVCAR-3 [1]): 58.8 µM
- CC50 (OVCAR-3 [1]; [21]): > 100 µM
- GI50 (PC-3): > 100 µM
- CC50 (PC-3; [21]): > 100 µM
- Activity (HT-29): 13.48%
- Activity (UACC-62): 82.71%
- Activity (NCI-H460 [2]): 79.03%
- Activity (M14 [3]): 18.24%
- GI50 (LOX IMVI): > 100 µM
- CC50 (LOX IMVI; [21]): > 100 µM
- Activity (EKVX [4]): 51.27%
- Activity (SR): 29.7%
- Activity [5]: 82.15%
- Activity (SNB-75): 10.3%
- GI50 (OVCAR-5): > 100 µM
- CC50 (OVCAR-5; [21]): > 100 µM
- Activity (K562): 99.09%
- GI50 (EKVX [6]): > 100 µM
- CC50 (EKVX [6]; [21]): > 100 µM
- GI50 (M14 [7]): > 100 µM
- CC50 (M14 [7]; [21]): > 100 µM
- GI50 (Malme-3M): 29.5 µM
- CC50 (Malme-3M; [21]): > 100 µM
- Activity (CCRF-CEM): 36.33%
- GI50 (SK-OV-3 [8]): 26.3 µM
- CC50 (SK-OV-3 [8]; [21]): > 100 µM
- Activity (UO-31): 66.56%
- Activity (SN12C [9]): 23.59%
- GI50 (NCI-H460 [10]): > 100 µM
- CC50 (NCI-H460 [10]; [21]): > 100 µM
- GI50 (SN12C [11]): > 100 µM
- CC50 (SN12C [11]; [21]): > 100 µM
- GI50 (MDA-MB-435): > 100 µM
- CC50 (MDA-MB-435; [21]): > 100 µM
- Activity (NCI-H226): 1.04%
- GI50 (SNB-19 [12]): 45.7 µM
- CC50 (SNB-19 [12]; [21]): > 100 µM
- Activity (OVCAR-4 [13]): -66.84%
- Activity (T47D): 2.21%
- GI50 (SF-295): 22.9 µM
- CC50 (SF-295; [21]): > 100 µM
- Activity (DU-145): 35.43%
- GI50 (SF-539): 0.01 µM
- CC50 (SF-539; [21]): > 100 µM
- Activity (MCF7): 3.07%
- GI50 (SW-620): > 100 µM
- CC50 (SW-620; [21]): > 100 µM
- Activity [14]: 96.44%
- GI50 (OVCAR-4 [15]): > 100 µM
- CC50 (OVCAR-4 [15]; [21]): > 100 µM
- GI50 (HCT-15 [16]): > 100 µM
- CC50 (HCT-15 [16]; [21]): > 100 µM
- Activity (OVCAR-3 [17]): 63.18%
- GI50 (MOLT-4): > 100 µM
- LC50 (MOLT-4): > 100 µM
- GI50 (IGROV-1): 26.9 µM
- CC50 (IGROV-1; [21]): > 100 µM
- Activity (HCT-15 [18]): 49.94%
- GI50 (TK-10): 34.6 µM
- CC50 (TK-10; [21]): > 100 µM
- GI50 (A549): > 100 µM
- CC50 (A549; [21]): > 100 µM
- Activity (KM12): 21.17%
- Activity (COLO 205): -80.64%
- GI50 (A498): > 100 µM
- CC50 (A498; [21]): > 100 µM
- GI50 (SF-268): 97.7 µM
- CC50 (SF-268; [21]): > 100 µM
- Activity (SK-MEL-28): 35.25%
- Activity (SNB-19 [19]): 31.43%
- Activity (NCI/ADR-RES): 75.31%
- Activity (ACHN): -36.07%
- Activity (SK-OV-3 [20]): 28.27%
- Activity (HOP-92): -2.07%
- GI50 (MDA-MB-468): 17.7 µM
- CC50 (MDA-MB-468; [21]): > 100 µM
